Results taken from ChEMBL document CHEMBL1140227, “Histone deacetylase inhibitors through click chemistry” (J Med Chem, 2008).

Columns and labels:
Type in all cases: functional
HCT-116 = experiment: Growth inhibition of human HCT116 cells at 10 uM relative to control; conditions: values are per cent of control
How it was run: (§1)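 Single-dose preliminary screen in the NCI human cancer cell line panel, run by the NIH. Percent inhibition of cell line growth was calculated by comparison with untreated samples.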

HCT-15 = experiment: Growth inhibition of human HCT15 cells at 10 uM relative to control; conditions: values are per cent of control; how it was run: as §1
HT-29 = experiment: Growth inhibition of human HT-29 cells at 10 uM relative to control; conditions: values are per cent of control; how it was run: as §1
KM12 = experiment: Growth inhibition of human KM12 cells at 10 uM relative to control; conditions: values are per cent of control; how it was run: as §1
SW-620 = experiment: Growth inhibition of human SW620 cells at 10 uM relative to control; conditions: values are per cent of control
How it was run: (§2)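 Single-dose NCI human tumour cell line screen, run by the NIH. Percent inhibition of cell line growth was calculated by comparison with untreated samples.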

BT-549 = experiment: Growth inhibition of human BT549 cells at 10 uM relative to control; conditions: values are per cent of control; how it was run: as §1
[1] = Growth inhibition of human Hs 578T cells at 10 uM relative to control; conditions: values are per cent of control; how it was run: as §1
MCF7 = experiment: Growth inhibition of human MCF7 cells at 10 uM relative to control; conditions: values are per cent of control; how it was run: as §1
MDA-MB-231 = experiment: Growth inhibition of human MDA-MB-231 cells at 10 uM relative to control; conditions: values are per cent of control; how it was run: as §1
MDA-MB-435 = experiment: Growth inhibition of human MDA-MB-435 cells at 10 uM relative to control; conditions: values are per cent of control; how it was run: as §1
MDA-MB-468 = experiment: Growth inhibition of human MDA-MB-468 cells at 10 uM relative to control; conditions: values are per cent of control; how it was run: as §1
NCI/ADR-RES = experiment: Growth inhibition of human NCI/ADR-RES cells at 10 uM relative to control; conditions: values are per cent of control; how it was run: as §1
T47D = experiment: Growth inhibition of human T47D cells at 10 uM relative to control; conditions: values are per cent of control; how it was run: as §2
IGROV-1 = experiment: Growth inhibition of human IGROV1 cells at 10 uM relative to control; conditions: values are per cent of control; how it was run: as §1
OVCAR-3 = experiment: Growth inhibition of human OVCAR-3 cells at 10 uM relative to control; conditions: values are per cent of control; how it was run: as §1
OVCAR-4 = experiment: Growth inhibition of human OVCAR4 cells at 10 uM relative to control; conditions: values are per cent of control; how it was run: as §1
OVCAR-5 = experiment: Growth inhibition of human OVCAR5 cells at 10 uM relative to control; conditions: values are per cent of control; how it was run: as §1
OVCAR-8 = experiment: Growth inhibition of human OVCAR8 cells at 10 uM relative to control; conditions: values are per cent of control; how it was run: as §1
SK-OV-3 = experiment: Growth inhibition of human SKOV3 cells at 10 uM relative to control; conditions: values are per cent of control; how it was run: as §1
CCRF-CEM = experiment: Growth inhibition of human CCRF-CEM cells at 10 uM relative to control; conditions: values are per cent of control; how it was run: as §1
HL-60(TB) = experiment: Growth inhibition of human HL-60(TB) cells at 10 uM relative to control; conditions: read-out: INH
How it was run: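 Single-dose cell line screen run by the NCI (NIH) in its human cancer cell line panel, which includes the leukemia line HL-60(TB). Percent growth inhibition was calculated by comparison with untreated samples.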

K562 = experiment: Growth inhibition of human K562 cells at 10 uM relative to control; conditions: values are per cent of control; how it was run: as §1
MOLT-4 = experiment: Growth inhibition of human MOLT4 cells at 10 uM relative to control; conditions: values are per cent of control; how it was run: as §1
[2] = Growth inhibition of human RPMI8266 cells at 10 uM relative to control; conditions: values are per cent of control; how it was run: as §1
786-0 = experiment: Growth inhibition of human 786-0 cells at 10 uM relative to control; conditions: values are per cent of control; how it was run: as §1
A498 = experiment: Growth inhibition of human A498 cells at 10 uM relative to control; conditions: values are per cent of control; how it was run: as §1
ACHN = experiment: Growth inhibition of human ACHN cells at 10 uM relative to control; conditions: values are per cent of control; how it was run: as §1
SN12C = experiment: Growth inhibition of human SN12C cells at 10 uM relative to control; conditions: values are per cent of control; how it was run: as §1
TK-10 = experiment: Growth inhibition of human TK10 cells at 10 uM relative to control; conditions: values are per cent of control; how it was run: as §2
UO-31 = experiment: Growth inhibition of human UO31 cells at 10 uM relative to control; conditions: values are per cent of control; how it was run: as §2
M14 = experiment: Growth inhibition of human M14 cells at 10 uM relative to control; conditions: values are per cent of control; how it was run: as §1
Malme-3M = experiment: Growth inhibition of human MALME-3M cells at 10 uM relative to control; conditions: values are per cent of control; how it was run: as §1
SK-MEL-2 = experiment: Growth inhibition of human SK-MEL-2 cells at 10 uM relative to control; conditions: values are per cent of control; how it was run: as §1
SK-MEL-5 = experiment: Growth inhibition of human SK-MEL-5 cells at 10 uM relative to control; conditions: values are per cent of control; how it was run: as §1
UACC-257 = experiment: Growth inhibition of human UACC257 cells at 10 uM relative to control; conditions: values are per cent of control; how it was run: as §2
UACC-62 = experiment: Growth inhibition of human UACC62 cells at 10 uM relative to control; conditions: values are per cent of control; how it was run: as §2
DU-145 = experiment: Growth inhibition of human DU145 cells at 10 uM relative to control; conditions: values are per cent of control; how it was run: as §1
PC-3 = experiment: Growth inhibition of human PC3 cells at 10 uM relative to control; conditions: values are per cent of control; how it was run: as §1
SF-268 = experiment: Growth inhibition of human SF268 cells at 10 uM relative to control; conditions: values are per cent of control; how it was run: as §1
SF-295 = experiment: Growth inhibition of human SF295 cells at 10 uM relative to control; conditions: values are per cent of control; how it was run: as §1
SF-539 = experiment: Growth inhibition of human SF539 cells at 10 uM relative to control; conditions: values are per cent of control; how it was run: as §1
SNB-19 = experiment: Growth inhibition of human SNB19 cells at 10 uM relative to control; conditions: values are per cent of control; how it was run: as §1
SNB-75 = experiment: Growth inhibition of human SNB75 cells at 10 uM relative to control; conditions: values are per cent of control; how it was run: as §2
U-251 = experiment: Growth inhibition of human U251 cells at 10 uM relative to control; conditions: values are per cent of control; how it was run: as §2
cells = conditions: Homo sapiens, Cancer cell lines
A549 = experiment: Growth inhibition of human A549 cells at 10 uM relative to control; conditions: values are per cent of control; how it was run: as §1
EKVX = experiment: Growth inhibition of human EKVX cells at 10 uM relative to control; conditions: values are per cent of control; how it was run: as §1
HOP-62 = experiment: Growth inhibition of human HOP62 cells at 10 uM relative to control; conditions: values are per cent of control; how it was run: as §1
NCI-H226 = experiment: Growth inhibition of human NCI-H226 cells at 10 uM relative to control; conditions: values are per cent of control; how it was run: as §1
NCI-H23 = experiment: Growth inhibition of human NCI-H23 cells at 10 uM relative to control; conditions: values are per cent of control; how it was run: as §1
NCI-H322M = experiment: Growth inhibition of human NCI-H322M cells at 10 uM relative to control; conditions: values are per cent of control; how it was run: as §1
NCI-H460 = experiment: Growth inhibition of human NCI-H460 cells at 10 uM relative to control; conditions: values are per cent of control; how it was run: as §1
NCI-H522 = experiment: Growth inhibition of human NCI-H522 cells at 10 uM relative to control; conditions: values are per cent of control; how it was run: as §1
COLO 205 = experiment: Growth inhibition of human COLO205 cells at 10 uM relative to control; conditions: values are per cent of control; how it was run: as §1
HCC 2998 = experiment: Growth inhibition of human HCC2998 cells at 10 uM relative to control; conditions: values are per cent of control; how it was run: as §1

## O=C(Cn1cc(C(=O)NO)nn1)c1ccccc1
HCT-116
  growth, % of control at 10 µM: 97.3%
HCT-15
  growth, % of control at 10 µM: 108%
HT-29
  growth, % of control at 10 µM: 115%
KM12
  growth, % of control at 10 µM: 108%
SW-620
  growth, % of control at 10 µM: 94.8%
BT-549
  growth, % of control at 10 µM: 108%
[1]
  growth, % of control at 10 µM: 90%
MCF7
  growth, % of control at 10 µM: 112%
MDA-MB-231
  growth, % of control at 10 µM: 101%
MDA-MB-435
  growth, % of control at 10 µM: 106%
MDA-MB-468
  growth, % of control at 10 µM: 110%
NCI/ADR-RES
  growth, % of control at 10 µM: 91.3%
T47D
  growth, % of control at 10 µM: 102%
IGROV-1
  growth, % of control at 10 µM: 100%
OVCAR-3
  growth, % of control at 10 µM: 146%
OVCAR-4
  growth, % of control at 10 µM: 112%
OVCAR-5
  growth, % of control at 10 µM: 84.1%
OVCAR-8
  growth, % of control at 10 µM: 96.2%
SK-OV-3
  growth, % of control at 10 µM: 109%
CCRF-CEM
  growth, % of control at 10 µM: 92.1%
HL-60(TB)
  growth, % of control at 10 µM: 136%
K562
  growth, % of control at 10 µM: 85.1%
MOLT-4
  growth, % of control at 10 µM: 110%
[2]
  growth, % of control at 10 µM: 79.8%
786-0
  growth, % of control at 10 µM: 105%
A498
  growth, % of control at 10 µM: 67.6%
ACHN
  growth, % of control at 10 µM: 99.2%
SN12C
  growth, % of control at 10 µM: 97.7%
TK-10
  growth, % of control at 10 µM: 113%
UO-31
  growth, % of control at 10 µM: 84.7%
M14
  growth, % of control at 10 µM: 94.1%
Malme-3M
  growth, % of control at 10 µM: 107%
SK-MEL-2
  growth, % of control at 10 µM: -26.8%
SK-MEL-5
  growth, % of control at 10 µM: 111%
UACC-257
  growth, % of control at 10 µM: 112%
UACC-62
  growth, % of control at 10 µM: 93.3%
DU-145
  growth, % of control at 10 µM: 135%
PC-3
  growth, % of control at 10 µM: 82.1%
SF-268
  growth, % of control at 10 µM: 104%
SF-295
  growth, % of control at 10 µM: 126%
SF-539
  growth, % of control at 10 µM: 118%
SNB-19
  growth, % of control at 10 µM: 95.9%
SNB-75
  growth, % of control at 10 µM: 117%
U-251
  growth, % of control at 10 µM: 96.9%
cells
  inhibition at 10 µM: > 95%
A549
  growth, % of control at 10 µM: 103%
EKVX
  growth, % of control at 10 µM: 108%
HOP-62
  growth, % of control at 10 µM: 118%
NCI-H226
  growth, % of control at 10 µM: 87.6%
NCI-H23
  growth, % of control at 10 µM: 110%
NCI-H322M
  growth, % of control at 10 µM: 95.9%
NCI-H460
  growth, % of control at 10 µM: 120%
NCI-H522
  growth, % of control at 10 µM: 99.2%
COLO 205
  growth, % of control at 10 µM: 123%
HCC 2998
  growth, % of control at 10 µM: 107%
